Source: publication PMC2841442 (Journal of Medicinal Chemistry, 2010)

Key:
NRP1 (PAE/NRP1 cells) [1] = target: T1, NRP1 (PAE/NRP1 cells) (Homo sapiens, UniProt O14786); settings: read-out: IC50, 125I-VEGF-A binding to PAE/NRP1 and tumor cells; cited from earlier work
HUVECs = assay: VEGF-induced HUVEC migration; assay type: cell-based, human; settings: 100 μM; VEGF 25 ng/mL; 4 h
In short: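 HUVECs were pretreated 30 min with test compound or DMSO, then 1.5 × 10^5 cells in EBM/0.1% BSA were loaded into collagen I-coated transwell inserts (8 μm pores). Bottom wells held VEGF at 25 ng/mL, or medium control. Plates ran 4 h at 37 °C. Migrated underside cells were stained and counted in four fields at ×100. Three independent experiments in duplicate, mean ± SEM.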

A549 cells = assay: A549 cell viability; assay type: cell-based, human
In short: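 A549 cells kept in RPMI 1640 with L-glutamine, seeded at 4 × 10^3 cells/well in serum-free medium with graded 5-FU or paclitaxel, with or without test compound at 100 μM. After 44 h, XTT was added for a further 4 h (48 h total). Formazan was read at 490 nm against 595 nm reference. Three independent experiments in triplicate, mean ± SEM.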

NRP1 (PAE/NRP1 cells) [2] = target: T1, NRP1 (PAE/NRP1 cells); assay: Inhibition of 125I-VEGF-A165 binding to PAE/NRP1 cells; settings: 100 μM compound; 0.1 nM 125I-VEGF-A165; mean ± SEM, three experiments
In short: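 Porcine aortic endothelial cells stably expressing NRP1 (Ham's F12, 10% FBS, hygromycin B) were grown to confluence. They received test compound (0.1−100 μM), then 0.1 nM 125I-VEGF-A165 (1200−1800 Ci/mmol). Nonspecific binding was taken with 100-fold excess unlabeled VEGF. IC50 was fitted from competition curves for compounds giving >70% inhibition at 100 μM. Three independent experiments in triplicate, mean ± SEM.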

T1 sequence (O14786 22-923): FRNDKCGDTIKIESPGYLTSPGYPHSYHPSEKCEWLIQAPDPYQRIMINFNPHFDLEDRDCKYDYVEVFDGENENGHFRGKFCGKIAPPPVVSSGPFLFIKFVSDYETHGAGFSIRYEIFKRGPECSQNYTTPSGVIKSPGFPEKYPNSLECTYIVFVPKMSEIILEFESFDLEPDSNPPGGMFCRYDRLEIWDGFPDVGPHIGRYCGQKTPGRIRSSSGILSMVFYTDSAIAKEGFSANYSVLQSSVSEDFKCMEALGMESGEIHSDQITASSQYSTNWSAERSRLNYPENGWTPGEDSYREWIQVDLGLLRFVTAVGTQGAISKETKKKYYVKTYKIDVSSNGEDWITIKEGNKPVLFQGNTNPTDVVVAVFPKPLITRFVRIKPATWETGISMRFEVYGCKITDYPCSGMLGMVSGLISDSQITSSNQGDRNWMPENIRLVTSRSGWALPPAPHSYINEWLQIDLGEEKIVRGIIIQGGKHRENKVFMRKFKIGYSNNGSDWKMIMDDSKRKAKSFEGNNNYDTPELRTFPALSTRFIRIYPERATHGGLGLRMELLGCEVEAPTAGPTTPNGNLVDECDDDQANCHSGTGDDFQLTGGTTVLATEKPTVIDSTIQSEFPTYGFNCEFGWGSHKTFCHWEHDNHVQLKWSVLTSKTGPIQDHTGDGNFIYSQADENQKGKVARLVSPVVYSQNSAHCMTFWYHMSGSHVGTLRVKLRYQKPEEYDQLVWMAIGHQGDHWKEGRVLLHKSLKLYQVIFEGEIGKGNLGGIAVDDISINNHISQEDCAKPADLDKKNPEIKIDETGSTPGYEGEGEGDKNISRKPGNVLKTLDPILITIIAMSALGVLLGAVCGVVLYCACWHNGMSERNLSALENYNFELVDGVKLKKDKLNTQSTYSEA

Row | inhibition of 125I-VEGF binding to PAE/NRP1 cells at 100 μM (NRP1 (PAE/NRP1 cells) [2]) [%] | Molecule | other results
1 | – | 1: bicyclic peptide corresponding to the C-terminal 28 amino acids of VEGF-A165 [Compound 1] | IC50 (NRP1 (PAE/NRP1 cells) [1]): 2000 to 3000 nM
2 | – | N=C(N)NCCC[C@H](NC(=O)c1sccc1NS(=O)(=O)c1cccc2nsnc12)C(=O)O [Compound 2, (S)-2-(3-(Benzo[c][1,2,5]thiadiazole-4-sulfonamido)thiophene-2-carboxamido)-5-guanidinopentanoic Acid] | VEGF-A induced migration of HUVECs (HUVECs): significantly reduced; A549 cell viability (A549 cells; 48 h incubation): significant reduction; enhancement of the cytotoxic effect of 5-fluorouracil (A549 cells; A549 cells, 100 μM 2): ~10 fold; enhancement of the cytotoxic effect of paclitaxel (A549 cells; A549 cells, 100 μM 2): approximately 4 fold
3 | 22 ± 1.2 | H-KPAK-OH [Compound 23] | –
4 | 19 ± 7.6 | H-KPAQ-OH [Compound 24] | –
5 | 22 ± 9.5 | H-KPAr-OH [Compound 22] | –
6 | 36 ± 5.1 | H-KPaR-OH [Compound 19] | –
7 | 51 ± 7.9 | H-kPAR-OH [Compound 18] | –
